In ChEMBL document CHEMBL1136830, “Design and synthesis of dimeric HIV-1 integrase inhibitory peptides” (Bioorg Med Chem Lett, 2003):
Starred links: 1 amine or outer side, 2 acyl side, 3 side chain; linkers in the order of their positions; H or OH if unused. Positions of bridges follow the written chain, without caps; N, C: chain ends. Non-standard residues stand in square brackets, D forms with d. Residues, ends and D or L forms follow the SMILES beside them. Chains are numbered I, II in the order given. X1 = O=C([C@@H](CC[*:3])N[*:1])[*:2]; CH2 = C([*:1])[*:2]

Key:
[1] = target: T1, Human immunodeficiency virus type 1 integrase (Human immunodeficiency virus 1, UniProt Q7ZJM1); assay: In vitro inhibitory activity against HIV-1 integrase enzyme 3'-end processing
T1 sequence (Q7ZJM1 whole entry): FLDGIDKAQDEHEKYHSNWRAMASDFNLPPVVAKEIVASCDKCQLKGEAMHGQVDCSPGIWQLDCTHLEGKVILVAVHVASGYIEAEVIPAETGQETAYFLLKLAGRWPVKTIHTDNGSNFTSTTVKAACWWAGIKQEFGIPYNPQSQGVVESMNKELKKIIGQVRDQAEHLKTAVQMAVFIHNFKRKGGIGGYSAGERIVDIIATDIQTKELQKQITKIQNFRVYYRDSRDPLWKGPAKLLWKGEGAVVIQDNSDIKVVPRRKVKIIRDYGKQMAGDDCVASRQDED
Method in brief: (§1)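 HIV-1 integrase (500 nM) pre-incubated with peptides for 20 min at room temperature in 50 mM MOPS pH 7.2, 7.5 mM NaCl, 7.5 mM MnCl2, 5% glycerol. The 3'-processing and strand-transfer reactions were then run by an earlier published method with these changes. IC50 values were reported for each step.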

[2] = target: T1, Human immunodeficiency virus type 1 integrase; assay: In vitro inhibitory activity against HIV-1 integrase enzyme strand transfer process; method in brief: as §1

IC50 [1] [µM]	IC50 [2] [µM]	Compound
67	19	NCCCC[C@H](NC(=O)[C@H](CSC[C@H](NC(=O)[C@@H](N)Cc1c[nH]cn1)C(=O)N[C@@H](CCCCN)C(=O)N[C@@H](Cc1ccccc1)C(=O)N[C@@H](Cc1c[nH]c2ccccc12)C(=O)N[C@@H](Cc1c[nH]c2ccccc12)C(N)=O)NC(=O)[C@@H](N)Cc1c[nH]cn1)C(=O)N[C@@H](Cc1ccccc1)C(=O)N[C@@H](Cc1c[nH]c2ccccc12)C(=O)N[C@@H](Cc1c[nH]c2ccccc12)C(N)=O
59	63	NCCCC[C@H](NC(=O)[C@@H](CCSCC[C@@H](NC(=O)[C@@H](N)Cc1c[nH]cn1)C(=O)N[C@@H](CCCCN)C(=O)N[C@@H](Cc1ccccc1)C(=O)N[C@@H](Cc1c[nH]c2ccccc12)C(=O)N[C@@H](Cc1c[nH]c2ccccc12)C(N)=O)NC(=O)[C@@H](N)Cc1c[nH]cn1)C(=O)N[C@@H](Cc1ccccc1)C(=O)N[C@@H](Cc1c[nH]c2ccccc12)C(=O)N[C@@H](Cc1c[nH]c2ccccc12)C(N)=O
81	58	NCCCC[C@H](NC(=O)[C@H](CSSC[C@H](NC(=O)[C@@H](N)Cc1c[nH]cn1)C(=O)N[C@@H](CCCCN)C(=O)N[C@@H](Cc1ccccc1)C(=O)N[C@@H](Cc1c[nH]c2ccccc12)C(=O)N[C@@H](Cc1c[nH]c2ccccc12)C(N)=O)NC(=O)[C@@H](N)Cc1c[nH]cn1)C(=O)N[C@@H](Cc1ccccc1)C(=O)N[C@@H](Cc1c[nH]c2ccccc12)C(=O)N[C@@H](Cc1c[nH]c2ccccc12)C(N)=O (I: H-HCKFWW-NH2 / II: H-HCKFWW-NH2; disulfide I:2-II:2)
5.3	6.5	NCCCC[C@H](NC(=O)[C@H](CSCSC[C@H](NC(=O)[C@@H](N)Cc1c[nH]cn1)C(=O)N[C@@H](CCCCN)C(=O)N[C@@H](Cc1ccccc1)C(=O)N[C@@H](Cc1c[nH]c2ccccc12)C(=O)N[C@@H](Cc1c[nH]c2ccccc12)C(N)=O)NC(=O)[C@@H](N)Cc1c[nH]cn1)C(=O)N[C@@H](Cc1ccccc1)C(=O)N[C@@H](Cc1c[nH]c2ccccc12)C(=O)N[C@@H](Cc1c[nH]c2ccccc12)C(N)=O (I: H-HCKFWW-NH2 / II: H-HCKFWW-NH2; linker I:2-II:2 via CH2)
77	87	NCCCC[C@H](NC(=O)[C@H](CSCC[C@@H](NC(=O)[C@@H](N)Cc1c[nH]cn1)C(=O)N[C@@H](CCCCN)C(=O)N[C@@H](Cc1ccccc1)C(=O)N[C@@H](Cc1c[nH]c2ccccc12)C(=O)N[C@@H](Cc1c[nH]c2ccccc12)C(N)=O)NC(=O)[C@@H](N)Cc1c[nH]cn1)C(=O)N[C@@H](Cc1ccccc1)C(=O)N[C@@H](Cc1c[nH]c2ccccc12)C(=O)N[C@@H](Cc1c[nH]c2ccccc12)C(N)=O (I: H-H[X1]KFWW-NH2 / II: H-HCKFWW-NH2; thioether I:2-II:2)
102	90	H-HCKFWW-NH2
